Paper PMC10979060 (Heliyon, 2024)
Read-outs that look alike come from different tables or passages of the source. No end group written: not given here.

Tests used:
ACE [1] = settings: cited from earlier work
ACE [2] = test: ACE-inhibitory kinetics; assay type: biochemical
Procedure, shortened: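 Reciprocal velocity was plotted against reciprocal HHL concentration (Lineweaver–Burk). Vmax came from the Y-axis intercept and Km from the X-axis intercept. The inhibition mode was assigned from the plot pattern. Runs were in triplicate.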

Substance: Val-Lys-Pro
- IC50 (ACE [1]; peptide from freshwater clam, ref [39]): 3.7 µM

Substance: MEGAQEAQGD
- IC50 (ACE [1]; peptide from sea cucumber, ref [38]): 4.5 µM

Substance: Tyr-Arg-Pro-Tyr
- IC50 (ACE [1]; peptide from bonito, ref [37]): 320 µM

Substance: KKCHFWPFPW [KKCHFWPFPW]
- inhibition mode (ACE [2]; Lineweaver–Burk, HHL 0.5, 1, 2 mM, peptide 0, 17.63, 35.26, 70.52, 105.78, 141.04, 176.3 μM, triplicate): competitive inhibition
- Km values (ACE [2]; Lineweaver–Burk, HHL 0.5, 1, 2 mM, peptide added vs control, triplicate): higher than that of the control
- inhibitor class (substrate-type, prodrug-type or true inhibitor) (ACE [2]; according to the Lineweaver–Burk plot): true inhibitor
